Here are results for four molecules from ChEMBL document CHEMBL5620402, “Development of submicromolar 17β-HSD10 inhibitors and their in vitro and in vivo evaluation” (Eur J Med Chem, 2023).

By IC50 is commonly meant the concentration needed to halve the response being measured. What is called logP is a log measure of how a compound divides between an organic and an aqueous phase. By Cmax is commonly meant the peak of the concentration-time curve. Broadly, the Tmax is the time at which the peak concentration occurs. The Kp is the ratio of the level in a tissue or fluid to that in plasma or blood.

Data set [1] has as its target T1, 3-hydroxyacyl-CoA dehydrogenase type-2 (Homo sapiens) (UniProt Q99714).
T1 sequence (whole entry): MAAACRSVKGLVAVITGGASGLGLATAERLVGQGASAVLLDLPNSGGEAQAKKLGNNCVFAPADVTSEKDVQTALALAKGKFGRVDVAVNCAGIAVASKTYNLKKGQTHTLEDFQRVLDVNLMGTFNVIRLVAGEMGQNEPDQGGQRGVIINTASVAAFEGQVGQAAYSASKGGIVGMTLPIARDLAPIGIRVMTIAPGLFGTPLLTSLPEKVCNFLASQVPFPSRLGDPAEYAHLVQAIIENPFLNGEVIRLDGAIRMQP
Description: Inhibition of recombinant 17beta-HSD10 (unknown origin) expressed in Escherichia coli BL21 (DE3) assessed as residual activity at 1 uM using acetoacetyl-CoA as substrate by SAAC method relative to control. In a few lines:
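Recombinant 17β-HSD10 from E. coli BL21(DE3), 0.15 μg, was mixed with 320 μmol/L NADH in Tris-HCl pH 7.4 assay buffer. It was preincubated 5 min at 37 °C with 1 or 10 μM inhibitor or vehicle, then 320 μmol/L acetoacetyl-CoA was added. A340 was followed for 5 min. Residual activity is % of control, triplicate mean ± SD, with t-test versus control.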

Data set [2] has as its target T2, Citrate synthase, mitochondrial (Sus scrofa) (UniProt P00889).
T2 sequence (whole entry): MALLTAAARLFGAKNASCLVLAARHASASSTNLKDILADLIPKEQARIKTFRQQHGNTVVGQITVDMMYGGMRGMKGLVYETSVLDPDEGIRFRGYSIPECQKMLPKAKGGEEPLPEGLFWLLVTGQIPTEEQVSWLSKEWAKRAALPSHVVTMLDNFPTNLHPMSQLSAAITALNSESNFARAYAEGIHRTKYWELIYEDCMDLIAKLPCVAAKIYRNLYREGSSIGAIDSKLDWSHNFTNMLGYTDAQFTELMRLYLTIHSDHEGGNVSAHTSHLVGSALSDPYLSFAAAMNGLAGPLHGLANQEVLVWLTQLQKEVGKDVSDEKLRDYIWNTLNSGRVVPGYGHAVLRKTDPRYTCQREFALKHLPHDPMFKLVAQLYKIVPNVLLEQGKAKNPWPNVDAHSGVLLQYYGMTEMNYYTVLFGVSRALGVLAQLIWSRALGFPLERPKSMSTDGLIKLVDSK
Description: Inhibition of pig brain mitochondrial citrate synthase assessed as activity at 50 uM by DTNB method (reference value: 100 + /- 5.5%). Details: scale not given: the % may be the effect or the level left; call rule not given here. The note with it: Mitochondria.

For data set [3], the target named is T3, Amine oxidase [flavin-containing] A (Sus scrofa, UniProt Q6Q2J0).
T3 sequence (Q6Q2J0 whole entry): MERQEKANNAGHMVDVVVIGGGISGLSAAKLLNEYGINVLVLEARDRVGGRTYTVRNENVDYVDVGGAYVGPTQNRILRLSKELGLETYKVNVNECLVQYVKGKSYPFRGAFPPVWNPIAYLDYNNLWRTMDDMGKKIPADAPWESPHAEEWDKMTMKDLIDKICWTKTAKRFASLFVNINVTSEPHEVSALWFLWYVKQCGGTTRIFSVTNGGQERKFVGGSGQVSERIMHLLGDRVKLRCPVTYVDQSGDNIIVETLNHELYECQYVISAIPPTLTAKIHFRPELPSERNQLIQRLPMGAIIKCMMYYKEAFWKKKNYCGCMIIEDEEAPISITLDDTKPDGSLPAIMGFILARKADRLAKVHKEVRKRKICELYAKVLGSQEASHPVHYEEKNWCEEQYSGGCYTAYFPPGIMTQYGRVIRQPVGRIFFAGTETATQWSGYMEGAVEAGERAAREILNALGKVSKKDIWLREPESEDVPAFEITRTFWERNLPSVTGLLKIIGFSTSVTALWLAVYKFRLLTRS
Description: Inhibition of pig brain mitochondrial MAO-A using [3H]5-HT as substrate incubated for 60 mins by liquid scintillation counting analysis. The class given is mitochondria, Mitochondria. In a few lines:
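Pig brain mitochondria were preincubated with drug at 5–7 concentrations (1–1000 μM) for 60 min at 37 °C. Radiolabelled substrate was then added: [3H]5-HT for MAO-A (20 min) or [14C]PEA for MAO-B (1 min). The aldehyde product was counted by liquid scintillation. IC50 came from four-parameter logistic fits; mean ± SE of ≥2 runs.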

Data set [4] in a line: Inhibition of complex II linked mitochondrial respiration in isolated pig brain mitochondria by O2k respirometry. On the set-up: species or system Sus scrofa. In short, it runs like this: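 Respirometry (Oxygraph-2k) of purified pig brain cortex mitochondria in state 3. Substrates were malate + pyruvate + ADP (Complex I) or ADP + rotenone + succinate (Complex II). One chamber was titrated with compound (10–20 concentrations, final 1.25–500 μM) and the other with DMSO; rates were expressed relative to DMSO. IC50 came from four-parameter logistic fits.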

Data set [5] concerns SH-SY5Y. Description: Cytotoxicity against human SH-SY5Y cells assessed as change in ATP level at 10 uM measured after 48 hrs by CellTiter-Glo assay. The class given is toxicity, cell-based. In short, it runs like this: (§1)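 HEK293 or SH-SY5Y cells in DMEM with 10% FBS, 2 mM glutamine and NEAA were seeded at 7,500 cells per well and grown 24 h. They were then exposed to 1 or 10 μM compound (final 1% DMSO) for 48 h. ATP was read by CellTiter-Glo luminescence after CellTox Green, normalised to 1% DMSO and 100 μM valinomycin controls. At least two experiments in tetraplicate.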
In general terms: In ATP-based viability assays light output follows the ATP content of the culture.

Data set [6] is described as follows: Partition coefficient between Water and Octanol, logP of the compound by UHPLC-DAD-MS analysis. The note with it: pH 7.4.
The test system of data set [7] is SH-SY5Y. Nature of the data set: Cytotoxicity against human SH-SY5Y cells assessed as change in ATP level at 1 uM measured after 48 hrs by CellTiter-Glo assay. The class given is toxicity, cell-based. In short, it runs like this:
as §1

Data set [8] in a line: Cmax in male albino Wistar rat plasma at 60 mg/kg, po measured upto 1440 mins by HPLC-MS analysis. The class given is ADME, organism-based. In a few lines:
(§2)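 Oral gavage via blunt needle into the stomach of male wild-type rats. Dose was 60 mg/kg from a 16 mM solution in 10% NMP, 25% Kolliphor EL and 65% saline. Rats were sacrificed at 15 time-points from 5 to 1440 min, 3 per point. Plasma and brain were analysed by HPLC-MS with non-compartmental analysis; values are mean ± SE of three.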

Data set [9] is described as follows: Tmax in male albino Wistar rat plasma at 60 mg/kg, po measured upto 1440 mins by HPLC-MS analysis. The class given is ADME, organism-based. In short, it runs like this: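 Single oral gavage of a 16 mM solution (blunt needle via oesophagus into stomach) to male wild-type rats, in 10% NMP, 25% Kolliphor EL and 65% saline. Three animals were killed at each of 15 time points from 5 to 1440 min and exsanguinated. Plasma levels were measured by HPLC-MS. Non-compartmental analysis gave mean ± SE of three.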

The nature of data set [10]: Tmax in male albino Wistar rat brain at 60 mg/kg, po measured upto 1440 mins by HPLC-MS analysis. The class given is ADME, organism-based. In short, it runs like this: as §2
A short description of data set [11]: AUC (0 to 1440 mins) in male albino Wistar rat brain at 60 mg/kg, po measured upto 1440 mins by HPLC-MS analysis. The class given is ADME, organism-based. The note with it: in vivo, 24 h. In short, it runs like this: as §2
Data set [12] is described as follows: Permeability coefficient in male albino Wistar rat assessed as ratio of brain AUC to plasma AUC at 60 mg/kg, po measured upto 1440 mins by HPLC-MS analysis. The class given is ADME, organism-based. In a few lines:
as §2

For the molecule `COc1ccc2nc(NC(=O)Nc3ccc(O)c(C(F)(F)F)c3)sc2c1`, the Activity was 39.8% in data set [1], 92.7% in [2] and “Toxic” with SH-SY5Y [5]. Also, the values for the half-maximal inhibitory concentration (IC50) in [3] (read-out: IC50) and in data set [4] were 79 µM and 98 µM, respectively. In addition, the logP in data set [6] is 4.28.
`O=C(Nc1ccc(O)c(Cl)c1)Nc1nc2ccc(C(=O)O)cc2s1`: the Activity in data set [1] is 50%; in data set [2] it was 100%; in the data set with SH-SY5Y [7], “Non-Toxic”; with SH-SY5Y [5], “Non-Toxic”. The figures for the IC50 in [3] (read-out: IC50) and in [4] were 85 µM and 260 µM, respectively. The molecule also showed a Cmax in [8] of 6.85 nM. The Tmax in data set [9] was 25 min; in data set [10] it was 40 min. In data set [11], this molecule displayed an AUC of 20135 pmol·min. The Kp at 24 h in [12] worked out at 0.095. Besides, the logP in data set [6] is 1.19.
As for `CC(=O)Nc1ccc2nc(NC(=O)Nc3ccc(O)c(Cl)c3)sc2c1`, the Activity in data set [1] is 49.5%; in [2], 99.9%; in the data set on SH-SY5Y [7], “Non-Toxic”; in the data set on SH-SY5Y [5], “Non-Toxic”. For the same molecule, the half-maximal inhibitory concentration (IC50) came out at 5.8 µM in data set [3] (read-out: IC50) and 27 µM in data set [4]. In [8], the Cmax turned out to be 13.5 nM. In addition, the time of peak concentration (Tmax) in data set [9] and in data set [10] was 35 min in each case. In data set [11], this molecule showed an AUC of 15749 pmol·min. Besides, the partition ratio (Kp) at 24 h in data set [12] worked out at 0.011. The molecule further displayed a logP in data set [6] of 3.66.
For `NC(=O)c1ccc2nc(NC(=O)Nc3ccc(O)c(Cl)c3)sc2c1`, the Activity in data set [1] is 50%; in data set [2], 94.4%; with SH-SY5Y [7] it was “Non-Toxic”; with SH-SY5Y [5], “Non-Toxic”. In addition, the IC50 entry in data set [3] is “Not Active”. Besides, the logP in data set [6] was determined as 3.32.
